An excerpt weighted towards active compounds, which were near 2.6% of everything screened.
SENP7 block: inhibitors of human SENP7 protease; inhibition, % at 5 µM; Q9BQF6; hit rate 1.5% among 330,000; recombinant SENP7, Z-RLRGG-aminoluciferin luminescence, 40 min;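 active = inhibition above about 50% at the single test dose, limit read from the data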;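 note: plate controls were DMSO with enzyme for no effect and no enzyme buffer wells for full effect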
Target sequence (Q9BQF6 706-1050 limits assumed): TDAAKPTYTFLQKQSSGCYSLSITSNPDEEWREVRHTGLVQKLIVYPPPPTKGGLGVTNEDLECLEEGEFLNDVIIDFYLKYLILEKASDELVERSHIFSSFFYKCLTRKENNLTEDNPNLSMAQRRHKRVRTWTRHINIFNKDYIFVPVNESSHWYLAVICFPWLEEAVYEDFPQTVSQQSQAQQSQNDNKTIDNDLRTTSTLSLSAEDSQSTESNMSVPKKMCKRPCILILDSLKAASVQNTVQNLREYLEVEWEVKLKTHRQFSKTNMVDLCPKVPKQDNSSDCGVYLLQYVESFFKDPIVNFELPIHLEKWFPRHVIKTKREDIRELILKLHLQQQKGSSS
SENP8 block-1: blocks the human protease SENP8. Q96LD8. inhibition, % at 10 µM. hit rate 1.2% among 330,000. purified SENP8, Z-RLRGG-aminoluciferin cleavage, luminescence; in the data active = inhibition above about 50%
SENP1 FRET inh: inhibitors of human SENP1 SUMO protease catalytic domain; inhibition, % at 10 µM; hit rate 0.21% among 360,000; Q9P0U3; recombinant SENP1 catalytic domain, CyPet-SUMO1-YPet FRET cleavage;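 active = inhibition at least 30% at 10 µM, raw YFP signal under a set limit, fluorescence ratio 0.5 to 1.5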;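 note: 0% = enzyme with DMSO and 100% = no enzyme wells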
Target sequence (Q9P0U3 419-644 limits assumed): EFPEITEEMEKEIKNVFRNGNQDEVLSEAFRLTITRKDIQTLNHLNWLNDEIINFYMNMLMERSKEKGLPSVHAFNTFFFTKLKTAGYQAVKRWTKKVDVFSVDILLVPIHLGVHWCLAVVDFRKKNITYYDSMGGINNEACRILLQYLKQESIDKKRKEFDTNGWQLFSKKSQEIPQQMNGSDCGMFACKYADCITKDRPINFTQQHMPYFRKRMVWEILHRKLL
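material = recombinant human SENP1 catalytic domain, His6-tagged | quantity = 20 pM enzyme | reagent = 25 nM SUMO1 FRET substrate | compound dosing = 10 µM single point, 0.5% DMSO | timing = 50 min enzyme reaction, room temperature, light-protected | detection = FRET, CFP and YFP emission | control set = no-enzyme low, enzyme-DMSO high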
SENP6 inh: blocks the human protease SENP6. Q9GZR1. Recombinant SENP6 catalytic domain, aminoluciferin luminescence. inhibition, % at 10 µM. hit rate 1.8% among 330,000. AID 2599;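 active = inhibition above about 50% at the single tested dose, limit read from the data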;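 note: plate controls were DMSO wells with enzyme for no effect and DMSO wells lacking enzyme for full effect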
Platelet DG rel: platelet dense granule release activity; hit rate 0.22% among 300,000; human platelet-rich plasma, SFLLRN dense granule ATP release, luminescence; inhibition, %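 (compounds screened at 7.5 µM in platelet-rich plasma)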;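 active = mean replicate score, as percent of positive control, at or above 50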
SENP8 block-2: inhibitors of human SENP8 protease. recombinant SENP8, Nedd8 substrate fluorescence. inhibition, % at 20 µM. hit rate 0.64% among 360,000; in the data active = inhibition mostly above about 40%, no sharp cut-off; inactive = mostly below about 27%
SENP8 conf: SENP8 (human) inhibition, single concentration confirmation. AID 624319. hit rate 15% among 1,400. shares compounds with SENP8 block-2. purified SENP8, Nedd8-AMC/pro-Nedd8 cleavage fluorescence, 30 min. inhibition, % at 25 µM; in the data active = inhibition mostly above about 39%, no sharp cut-off; inactive = mostly below about 34%
SENP1 conf: SENP1 (human) inhibition, single concentration confirmation | recombinant SENP1, CyPet-SUMO1-YPet FRET cleavage | shares compounds with SENP1 FRET inh | inhibition, % at 10 µM | hit rate 34% among 520; in the data active = inhibition mostly above about 35%, no sharp cut-off; inactive = mostly below about 32%;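 note: 0% = enzyme with DMSO and 100% = no enzyme control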
SENP1 kin conf: confirmation of human SENP1 SUMO protease inhibitors, kinetic | hit rate 26% among 520 | inhibition, % at 10 µM | shares compounds with SENP1 FRET inh | recombinant SENP1, CyPet-SUMO1-YPet FRET kinetic cleavage | AID 651690; in the data active = inhibition mostly above about 32%, no sharp cut-off; inactive = mostly below about 29%;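 note: 0% = DMSO with enzyme and 100% = no enzyme substrate only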
* marks the source's active call; other numbers are inactive results; . = no result shown.

SMILES	SENP7 block	SENP8 block-1	SENP1 FRET inh	SENP6 inh	Platelet DG rel	SENP8 block-2	SENP8 conf	others
COc1ccccc1N1CCN(Cc2ccccc2Cl)CC1	-3.5	-2.2	35.0*	-3.0	3.2	-11.1	.	SENP1 conf=-4.5;SENP1 kin conf=1.8
CC(C)(C)C(=O)Nc1ccc(S(=O)(=O)N2CC3CC(C2)c2cccc(=O)n2C3)cc1 (stereo not given)	-4.9	4.1	0.0	4.6	-2.7	5.5	.
COc1cc(/C=C/[N+](=O)[O-])ccc1O	-3.7	4.1	2.7	-4.9	-2.3	16.9	.
COc1ccc(OC)c(-n2c(O)c(/C=C3\C(C)=Nc4ccccc43)c(=O)[nH]c2=O)c1	-6.2	-2.4	81.9*	-21.2	-10.7	10.7	.	SENP1 conf=10.2;SENP1 kin conf=11.7
Cn1c(O)c(/C=C2\C=Nc3ccccc32)c(=O)n(C)c1=O	3.7	0.7	53.7*	-10.7	-8.1	9.9	.	SENP1 conf=3.8;SENP1 kin conf=8.2
C[C@]12C[C@H](O)[C@@H](O)C[C@@H]1CC[C@@H]1[C@@H]2CC[C@]2(C)C(=O)CC[C@@H]12	.	.	2.0	.	.	49.1*	6.0
CCOC(=O)c1sc(N=Nc2c(O)[nH]c(=O)[nH]c2=O)c(C(=O)OCC)c1C	-12.8	2.0	.	-13.3	-2.9	.	.
O=C(CN1CC=C(c2ccccc2)CC1)NC(=O)NCc1ccccc1	-3.1	-1.6	-20.1	-9.6	-3.0	-21.0	.
CCCCc1nc2ccccc2c(=O)n1-c1ccccc1O	-9.7	-7.5	-4.0	-4.8	-3.0	3.5	.
COc1cc(CN2CC=C(c3ccc(F)cc3)CC2)cc(OC)c1	-9.8	-11.3	0.8	-10.6	-7.1	15.1	.
COc1ccc(C(=O)O)cc1OC	.	.	3.9	.	.	44.6*	14.2
O=[N+]([O-])c1ccc(N2CCNCC2)cc1N1CCCCCC1	-1.1	-3.8	1.8	-11.5	-3.8	47.8*	12.7
COC(=O)C1=C(c2ccc3ccccc3c2)C[C@@H]2CC[C@H]1N2C(=O)N1CCC(C)CC1	2.8	2.2	0.5	13.0	.	9.9	.
Clc1ccccc1C1=NCc2nncn2-c2sc(Br)cc21	-0.7	-2.3	0.9	-1.5	1.7	17.7	.
COc1cc(C)c(CN2CC=C(c3ccc(F)cc3)CC2)cc1C	8.9	-4.8	2.2	6.1	-11.5	43.4*	6.6
O=C(Nc1ccccc1)OC1CN=C(N[N+](=O)[O-])NC1 (stereo not given)	10.2	-3.3	0.7	-3.7	-5.2	8.6	.
CC(=O)c1cccc(NC2=NCC(C)S2)c1 (stereo not given)	2.1	-0.7	1.3	-20.6	4.0	9.2	.
COc1cc2c(c(OC)c1OC)-c1ccc(O)c(=O)cc1[C@@H](N)CC2	6.8	0.2	-1.7	-8.1	.	52.6*	-12.3
Cc1nn(C)cc1/C=C1/CC2C3CC=C4CC(O)CCC4(C)C3CCC2(C)C1=O (stereo not given)	-18.5	-1.6	3.8	-1.8	3.1	46.8*	10.2
COc1ccc(CN2C(=O)NC(=O)/C(=C\c3ccco3)C2=O)cc1	-10.7	-11.9	-11.8	-2.9	2.1	-2.9	.
CC(C)COC(=O)c1ccccc1C(=O)OCC(C)C	0.9	-1.6	1.0	-16.2	-1.0	48.5*	7.7
Cn1c(=O)[nH]c2nncnc2c1=O	17.8	6.4	7.8	10.6	24.2	77.5*	89.6*
C=CCc1ccc(OC)cc1	1.9	-10.4	1.7	-2.8	.	49.8*	-4.9
COC(=O)C(O)(c1c(C)[nH]n(-c2ccccc2)c1=O)C(F)(F)F (stereo not given)	24.0	6.3	4.2	27.3	-2.4	63.1*	87.1*
O=C(NCC1=C(c2cccc3ccccc23)C[C@@H]2CC[C@H]1N2Cc1ccco1)c1cccs1	.	.	-1.2	.	.	10.6	.
SMILES	SENP7 block	SENP8 block-1	SENP1 FRET inh	SENP6 inh	Platelet DG rel	SENP8 block-2	SENP8 conf	others
Cc1cc(C)c(Cn2c(C(=O)O)c(C=O)c3ccccc32)c(C)c1	8.5	0.7	97.1*	-0.3	9.3	-4.8	.	SENP1 conf=76.7*;SENP1 kin conf=50.9*
C=CCN1C(=O)/C(=C/c2ccc(N3CCOCC3)o2)C(=O)NC1=S	4.4	-1.5	40.5*	-0.9	9.6	10.0	.	SENP1 conf=31.1;SENP1 kin conf=23.8
CCOC(=O)Cn1cc([N+](=O)[O-])nc1[N+](=O)[O-]	14.7	9.7	0.6	-1.5	-3.1	55.7*	23.7
COc1ccc(/C=C/C=C2C(=O)NC(=S)NC2=O)cc1	.	.	-13.9	.	.	-31.0	.
CN1CCN(c2ccc([N+](=O)[O-])c(N3CCCCC3)c2)CC1	-3.7	6.1	-2.9	-2.3	-13.5	21.9	.
COC(=O)C1=C(c2cccc3c2S(=O)(=O)c2ccccc2-3)C[C@@H]2CC[C@H]1N2C(=O)N1CCOCC1	2.8	-0.7	-1.5	2.7	.	6.0	.
Cc1cc(=O)oc2c(C)c(OCC(=O)N3CCN(Cc4ccccc4)CC3)ccc12	-1.9	-3.2	-4.5	-2.5	9.7	-118.5	.
O=C(c1ccc2c(c1)OCO2)C1CCCN(Cc2c(F)cccc2Cl)C1 (stereo not given)	-9.3	-12.4	0.8	-14.4	0.2	5.9	.
COC(=O)C1=C(c2cccc(OC)c2OC)C[C@@H]2CC[C@H]1N2C	0.7	8.2	1.4	-1.9	.	11.9	.
CCn1c(O)c(N=Nc2ccc(S(=O)(=O)N3CCOCC3)cc2)c(=O)n(CC)c1=S	7.5	-4.8	0.9	-14.8	8.7	40.1*	19.4
O=C(CCN1C(=O)COc2ccccc21)N1CCC2(CC1)OCCO2	-3.7	-4.5	-0.7	3.3	-10.2	10.5	.
CN(C)CC#CCOCCOCCC#N	-3.6	-2.1	0.9	-8.2	0.6	30.7	.
CCOc1ccc2nc(N=Nc3c(O)[nH]c(=S)[nH]c3=O)sc2c1	5.9	6.1	-3.6	12.8	-2.6	40.1*	2.3
Cc1ccc(S(=O)(=O)NP(=O)(Oc2ccccc2)Oc2ccccc2)cc1	5.8	-2.8	2.5	-5.8	-6.4	4.6	.
Cc1ccc2c(c1)C(c1ccccc1)=NCC(=O)N2	-5.6	-4.8	-2.1	-1.6	-13.8	8.9	.
